Measurements from ChEMBL document CHEMBL3576780, “Effects of resveratrol on benign prostatic hyperplasia by the regulation of inflammatory and apoptotic proteins” (2015).
The source made the active and inactive calls.

Tests used:
Type in all cases: functional, organism-based
Rattus norvegicus [1] = assay: Reduction in COX2 expression in prostate tissue in BPH-induced Sprague-Dawley rat model at 1 mg/kg, ip daily for 4 weeks by Western blot analysis; conditions: Prostate gland
Procedure, shortened: (§1)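 Prostate homogenized in lysis buffer, 30 μg protein run on SDS-PAGE, PVDF blot, antibody probing, ECL detection, β-actin internal control, densitometry. Mean ± SEM, n = 6 rats/group; one-way ANOVA with Dunnett's test.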

Rattus norvegicus [2] = assay: Reduction in Bcl2 to Bax ratio in prostate tissue in BPH-induced Sprague-Dawley rat model at 1 mg/kg, ip daily for 4 weeks by Western blot analysis; conditions: Prostate gland
Procedure, shortened: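 Male Sprague-Dawley rats, BPH induced by daily im testosterone propionate 10 mg/kg for 4 weeks with daily dosing. Prostate lysate (30 μg protein) Western blotted; Bax and Bcl-2 band densities normalized to β-actin and expressed as Bax/Bcl-2 ratio. Mean ± SEM, n = 6 rats/group.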

Rattus norvegicus [3] = assay: Reduction in proliferating cell nuclear antigen in prostate tissue expression in BPH-induced Sprague-Dawley rat model at 1 mg/kg, ip daily for 4 weeks by Western blot analysis; procedure, shortened: as §1
Rattus norvegicus [4] = assay: Reduction in iNOS expression in prostate tissue in BPH-induced Sprague-Dawley rat model at 1 mg/kg, ip daily for 4 weeks by Western blot analysis; conditions: Prostate gland
Rattus norvegicus [5] = assay: Reduction in prostate weight in BPH-induced Sprague-Dawley rat model at 1 mg/kg, ip daily for 4 weeks in presence testosterone propionate of 10 mg/kg, intramuscular injection for 4 weeks; conditions: Prostate gland
Rattus norvegicus [6] = assay: Reduction in Bcl-xL expression in prostate tissue in BPH-induced Sprague-Dawley rat model at 1 mg/kg, ip daily for 4 weeks by Western blot analysis; conditions: Prostate gland; procedure, shortened: as §1
Rattus norvegicus [7] = assay: Reduction in PARP1 expression in prostate tissue in BPH-induced Sprague-Dawley rat model at 1 mg/kg, ip daily for 4 weeks by Western blot analysis; conditions: Prostate gland; procedure, shortened: as §1
Rattus norvegicus [8] = assay: Increase in Bax expression in prostate tissue in BPH-induced Sprague-Dawley rat model at 1 mg/kg, ip daily for 4 weeks by Western blot analysis; conditions: Prostate gland; procedure, shortened: as §1
Rattus norvegicus [9] = assay: Reduction in Bcl2 expression in prostate tissue in BPH-induced Sprague-Dawley rat model at 1 mg/kg, ip daily for 4 weeks by Western blot analysis; conditions: Prostate gland
Rattus norvegicus [10] = assay: Reduction in procaspase 3 expression in prostate tissue in BPH-induced Sprague-Dawley rat model at 1 mg/kg, ip daily for 4 weeks by Western blot analysis; conditions: Prostate gland; procedure, shortened: as §1
Rattus norvegicus [11] = assay: Reduction in prostate cell proliferation and gland development in BPH-induced Sprague-Dawley rat model at 1 mg/kg, ip daily for 4 weeks by Hematoxylin and eosin staining based microscopy
Procedure, shortened: (§2)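 Prostates fixed in 4% buffered formalin, paraffin embedded, cut at 4 μm, stained with H&E and imaged at original magnification 40×. Epithelial thickness measured by pathologists. Rats received testosterone propionate 10 mg/kg im daily for 4 weeks with daily treatment; n = 6 per group.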

Rattus norvegicus [12] = assay: Reduction in 5alpha-reductase mRNA level in prostate tissue in BPH-induced Sprague-Dawley rat model at 1 mg/kg, ip daily for 4 weeks by quantitative real-time PCR analysis; conditions: Prostate gland
Procedure, shortened: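 Prostate tissue 5α-reductase 2 mRNA quantified by real-time PCR in male Sprague-Dawley rats given testosterone propionate 10 mg/kg im daily for 4 weeks plus daily treatment; mean ± SEM, n = 6 rats/group.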

Rattus norvegicus [13] = assay: Reduction in thickness of epithelium tissue in prostate tissue in BPH-induced Sprague-Dawley rat model at 1 mg/kg, ip daily for 4 weeks by Hematoxylin and eosin staining based microscopy; conditions: Prostate gland; procedure, shortened: as §2
Rattus norvegicus [14] = assay: Reduction in prostate weight in BPH-induced Sprague-Dawley rat model at 5 mg/kg, po daily for 4 weeks in presence testosterone propionate of 10 mg/kg, intramuscular injection for 4 weeks; conditions: Prostate gland
Rattus norvegicus [15] = assay: Reduction in proliferating cell nuclear antigen expression in prostate tissue in BPH-induced Sprague-Dawley rat model at 5 mg/kg, po daily for 4 weeks by Western blot analysis

Measured: inhibition

Oc1ccc(/C=C/c2cc(O)cc(O)c2)cc1
not listed: Rattus norvegicus [14] | Rattus norvegicus [15]
active: all other assays above

CC(C)(C)NC(=O)[C@H]1CC[C@H]2[C@@H]3CC[C@H]4NC(=O)C=C[C@]4(C)[C@H]3CC[C@]12C
active: Rattus norvegicus [14] | Rattus norvegicus [15]
